Apaf-1 act: activators of human Apaf-1 apoptosome, primary screen, biochemical, DEVD-Rh110 fluorescence, uHTS | Apaf-1 apoptosome caspase-3 activation; stronger effect = lower value | 330,000 compounds, 0.31% hits | Apoptotic protease-activating factor 1 (Homo sapiens), O14727 | activity change, negative = activation, % at 20 µM | AID 489031, 2010;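 active = activity change at or below -40% at 20 µM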
Target sequence (O14727 whole entry, looked up): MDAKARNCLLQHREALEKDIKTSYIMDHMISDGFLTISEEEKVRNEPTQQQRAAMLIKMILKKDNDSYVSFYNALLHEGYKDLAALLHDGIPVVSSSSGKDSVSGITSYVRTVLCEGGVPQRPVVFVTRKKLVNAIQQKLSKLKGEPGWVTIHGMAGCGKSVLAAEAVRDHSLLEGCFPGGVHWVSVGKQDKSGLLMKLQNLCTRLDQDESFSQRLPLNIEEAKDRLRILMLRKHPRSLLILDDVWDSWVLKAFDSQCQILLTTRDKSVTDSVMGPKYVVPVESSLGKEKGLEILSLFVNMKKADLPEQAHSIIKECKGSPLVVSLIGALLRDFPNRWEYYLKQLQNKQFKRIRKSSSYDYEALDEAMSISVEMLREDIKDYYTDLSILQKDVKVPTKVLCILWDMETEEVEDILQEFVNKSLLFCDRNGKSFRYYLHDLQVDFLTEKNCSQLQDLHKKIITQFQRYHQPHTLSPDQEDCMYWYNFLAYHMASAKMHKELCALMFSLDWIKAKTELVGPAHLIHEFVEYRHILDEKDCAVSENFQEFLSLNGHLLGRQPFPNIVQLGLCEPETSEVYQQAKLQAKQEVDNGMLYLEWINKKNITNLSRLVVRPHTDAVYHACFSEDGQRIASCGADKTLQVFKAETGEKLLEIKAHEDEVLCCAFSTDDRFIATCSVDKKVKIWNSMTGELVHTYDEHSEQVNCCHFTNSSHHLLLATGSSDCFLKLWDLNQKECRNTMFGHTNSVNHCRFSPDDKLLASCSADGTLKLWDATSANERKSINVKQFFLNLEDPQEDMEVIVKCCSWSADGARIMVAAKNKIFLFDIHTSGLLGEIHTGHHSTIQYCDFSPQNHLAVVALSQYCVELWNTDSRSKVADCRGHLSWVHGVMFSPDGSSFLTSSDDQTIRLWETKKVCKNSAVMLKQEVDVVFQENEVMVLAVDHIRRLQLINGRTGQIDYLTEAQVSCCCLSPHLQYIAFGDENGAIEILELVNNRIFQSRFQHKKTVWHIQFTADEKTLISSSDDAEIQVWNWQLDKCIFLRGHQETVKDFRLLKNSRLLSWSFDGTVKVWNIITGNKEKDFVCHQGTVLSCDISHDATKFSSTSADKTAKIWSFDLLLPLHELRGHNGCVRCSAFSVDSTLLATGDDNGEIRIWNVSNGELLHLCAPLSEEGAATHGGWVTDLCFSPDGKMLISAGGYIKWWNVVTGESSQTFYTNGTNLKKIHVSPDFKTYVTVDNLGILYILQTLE
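system = biochemical Apaf-1 apoptosome reconstitution | buffer or medium = 20 mM HEPES pH 7.5 with CHAPS, BSA | also added = dATP and cytochrome c as apoptosome triggers, (Z-DEVD)2-Rh110 substrate | incubation = 30 min compound preincubation and 50 min reaction, both room temperature | measured by = fluorescence, 540 nm emission, 480 nm excitation | read-out basis = Caspase-3 cleavage activity downstream of Apaf-1 activation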
Rh110 act interf: Rh110 fluorescence interference by putative Apaf-1 activators, confirmation, artefact control for Apaf-1 activator project, biochemical, 20 µM. shares compounds with Apaf-1 act. quenched caspase reaction, Ex480/Em540. fluorescence interference (activity change), % at 20 µM, hits read low. 980 tested, under 10 active;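 active = mean activity change at or below -40% when tested at 20 µM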
Apaf-1 act conf2: Apaf-1 activators, single-dose retest, confirmation, biochemical, fluorescence, DEVD-Rh110, 20 µM; shares compounds with Apaf-1 act; reconstituted apoptosome caspase-3 activity; stronger effect = lower value; activity change, negative = activation, % at 20 µM; 980 compounds, 5% hits;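 active = mean activity change at or below -40%, meaning activation of 40% or more, at 20 µM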
Hits are given with their value; n = inactive. A selection follows.

SMILES	Apaf-1 act	others
COc1ccccc1CCNCc1cc2c(cc1[N+](=O)[O-])OCO2	-192	Rh110 act interf=n;Apaf-1 act conf2=n
Brc1ccc(Oc2ccc(Br)cc2Br)c(Br)c1	-139	Rh110 act interf=n;Apaf-1 act conf2=n
O=C1C=Cc2ccccc2C1=O	n
CCN1/C(=C\C=C\C2=[N+](CC)c3ccccc3C2(C)C)C(C)(C)c2ccccc21	n
Cc1ccc(-n2c(C)nc3ccccc3c2=O)c(C)c1	-76	Rh110 act interf=n;Apaf-1 act conf2=n
COc1ccc(C(=O)Cn2c(NCCCl)nc3ccccc32)cc1	-331	Rh110 act interf=n;Apaf-1 act conf2=n
O=C1NC(=O)N(c2ccc(Cl)cc2)C(=O)/C1=C/c1coc2ccc(O)cc2c1=O	-41	Rh110 act interf=n;Apaf-1 act conf2=n
CCn1nc(/C=C/c2ccccc2)nc2c(=O)n(C)c(=O)nc1-2	n
COc1cc2c(cc1OC)-c1c3c(cc4c1[C@@H](C2)N(C)CC4)OCO3	n
Clc1ccc(C[n+]2c(-c3ccccc3)cc(-c3ccccc3)cc2-c2ccccc2)cc1	n
C=CCN1CC[C@]23c4c5ccc(O)c4O[C@H]2C(=O)CC[C@@]3(O)[C@H]1C5	n
CCCCn1c(N)c(C(=O)NCc2cccs2)c2nc3ccccc3nc21	n
Cc1cc(/C=C2/C(=O)NC(=O)N(Cc3ccco3)C2=O)c(C)n1-c1ccccc1	-53	Rh110 act interf=n;Apaf-1 act conf2=n
O=C1NC(=O)C(=Cc2ccc(Oc3ccc([N+](=O)[O-])cc3)cc2)C(=O)N1	n
Cn1c(=O)[nH]c2nncnc2c1=O	n
CCC(C)N1C(=O)NC(=O)C2(Cc3c(ccc4ccccc34)N(C)C2)C1=O (stereo not drawn)	n
COc1cc(C(c2c(C)[nH]n(-c3ccccc3)c2=O)c2c(C)[nH]n(-c3ccccc3)c2=O)cc(OC)c1OC	n
NC(Cc1cc(O)c(O)cc1O)C(=O)O (stereo not drawn)	n
CCCCCCn1c(N)c(C(=O)NCCN2CCOCC2)c2nc3ccccc3nc21	n
O=[N+]([O-])c1ccc(NC2CCCC2)c2ccncc12	n
COc1ccc(Cn2c(N)c(C(=O)NCc3ccco3)c3nc4ccccc4nc32)cc1	n
O=[N+]([O-])c1ccc(NC2CCN(Cc3ccccc3)CC2)c2ccncc12	n
CC(=O)OCC[N+](C)(C)C	n
CCCCCn1c(N)c(C(=O)NCc2cccs2)c2nc3ccccc3nc21	n
Nc1c(C(=O)NCCCc2ccccc2)c2nc3ccccc3nc2n1Cc1cccs1	n
SMILES	Apaf-1 act	others
CCCCOCCCn1c(N)c(C(=O)OCCOC)c2nc3ccccc3nc21	n
COc1cc2c(cc1OC)-c1c(OC)c(OC)cc3c1C(C2)N(C)CC3 (stereo not drawn)	n
NC(N)=N/N=C/c1cn(-c2ccccc2)nc1-c1cccs1	n
CC(C)C[C@H]1C(=O)N2CCCC2[C@]2(O)O[C@](NC(=O)[C@@H]3C=C4c5cccc6[nH]cc(c56)CC4N(C)C3)(C(C)C)C(=O)N12 (stereo partly drawn)	n
CC(C)CCn1c(N)c(C(=O)OCC2CCCO2)c2nc3ccccc3nc21 (stereo not drawn)	n
Nc1cc2nc3ccccc3nc2cc1N	n
COCC(C)OC(=O)c1c(N)n(Cc2ccco2)c2nc3ccccc3nc12 (stereo not drawn)	n
COC(=O)C1=C(c2ccc(OCc3ccccc3)cc2)C[C@@H]2CC[C@H]1N2C(=O)NC1CCN(Cc2ccccc2)CC1	n
CCCCn1c(NS(=O)(=O)c2ccc(C)cc2)c(C(=O)OCC)c2nc3ccccc3nc21	n
COCCOC(=O)c1c(N)n(Cc2ccccc2)c2nc3ccccc3nc12	n
COC(=O)C(O)(c1c(C)[nH]n(-c2ccccc2)c1=O)C(F)(F)F (stereo not drawn)	n
Nc1c(C(=O)NCc2ccco2)c2nc3ccccc3nc2n1CCN1CCOCC1	n
c1ccc2c(c1)CSc1ccccc1C2C1=NCCN1 (stereo not drawn)	-228	Rh110 act interf=n;Apaf-1 act conf2=n
O=C(c1ccc2nc(-c3ccco3)c(-c3ccco3)nc2c1)N1CCC2(CC1)OCCO2	n
CCOC(=O)c1cc(CC)sc1/N=C/c1c(O)[nH]c(=S)[nH]c1=O	-200	Rh110 act interf=-133;Apaf-1 act conf2=n
CCC(COC(=O)c1cc(OC)c(OC)c(OC)c1)(c1ccccc1)N(C)C (stereo not drawn)	n
ClC1C(Cl)C(Cl)C(Cl)C(Cl)C1Cl (stereo not drawn)	n
CCCCn1c(NC(=O)c2ccco2)c(C(=O)OCC)c2nc3ccccc3nc21	n
COC(=O)C(Cc1ccc(N(CCCl)CCCl)cc1)N=Cc1ccccc1O (stereo not drawn)	-63
CCCCNC(=O)c1c(N)n(Cc2ccc3c(c2)OCO3)c2nc3ccccc3nc12	n

Assay outcomes as filed in PubChem BioAssay.
